# Screens from PubChem.
# ABCB1 block – human ABCB1 inhibition, ABCG2 as counter-screen. CCRF-Adr cells, JC-1 efflux, flow cytometry. inhibition, % at 6.6 µM. 190,000 compounds, 0.067% hits; in the data active = inhibition above about 40%;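 also: higher value means more JC-1 retained so stronger ABCB1 efflux block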
# ABCG2 block – blocks JC-1 efflux by human ABCG2 transporter | Q9UNQ0 | IgMXP3 cells, flow cytometry | inhibition, % at 6.6 µM | 190,000 compounds, 0.1% hits;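 active = inhibition above 80%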
#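 Test system: IgMXP3 (ABCG2) plus far-red-tagged CCRF-Adr (ABCB1) cells / Amount: 3 million cells/mL in well / Reagent: JC-1 transporter substrate / Timing: 10 min compound exposure, 25 °C / Signal: flow cytometry, 530 nm JC-1 signal / Read-out: percent efflux inhibition, scaled nicardipine 100% to DMSO 0% / Benchmarks: nicardipine as high control, DMSO as low control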
# DTT redox prof – compounds producing H2O2 with reducing agent – biochemical, NIH compound library profiling, artefact control for MLSCN library redox annotation, primary screen; DTT-dependent redox cycling H2O2, phenol red/HRP absorbance; 100% = 100 µM peroxide control, 0% = buffer; activation, % at 10 µM; 200,000 compounds, 0.03% hits;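 active = activation of at least 50% relative to the plate's high and low controls in the primary single-dose screen; inactive = activation below 50%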;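 also: compound incubated with DTT at 0.8 mM final as the reducing agent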
# FLuc act counter – affects firefly luciferase, flagging false hits in luciferase stimulation screens | ATPlite luciferase biochemical, luminescence, 10 min; 0 = ATP-free wells, 1 = DMSO control | 200,000 tested, under 10 active | activation factor at 10 µM | P08659;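 active = luciferase activation factor, scaled between plate controls, of at least 2 with compound at 10 µM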
#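 System: cell-free luciferase reagent; medium: PBS as buffer for the ATP substrate; doses: test compounds dosed from 2 mM stocks in 100% DMSO; incubation: 10 min, room temperature; measured by: luminescence from luciferase reaction; read-out: luciferase activation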
# FLuc inh counter – inhibits firefly luciferase, flagging false hits in luciferase inhibition screens; P08659; ATPLite firefly luciferase biochemical luminescence, 10 min; inhibition, % at 10 µM; 200,000 compounds, 1.5% hits; AID 1006;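 active = inhibition above about 50% when tested at 10 µM, limit read from the data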
# Measles CPE – protection of cells from measles virus. Measles virus-infected cells, CPE protection, absorbance. protection (pct of control), % at 4 µM. 140,000 compounds, 1.5% hits; in the data active = protection mostly above about 24%, no sharp cut-off; inactive = mostly below about 26%
# Numbers stand for hits; n = inactive; x = not tested or not shown. This is a sample that favours compounds with a hit; in the whole collection about 2.7% have one here.
SMILES,ABCB1 block,ABCG2 block,DTT redox prof,FLuc act counter,FLuc inh counter,Measles CPE
Cc1ccc(C(=O)NNC(=S)NC(=O)c2ccco2)cc1,n,n,n,n,n,x
Cc1c([N+](=O)[O-])c(C(=O)N2CCCC2)nn1C,n,n,n,n,n,68.8
COc1ccc(-c2cc(C3CCN(C(=O)OC(C)(C)C)CC3)[nH]n2)cc1,n,n,n,n,n,x
Cc1ccc(NC(=S)N(CCN2CCCCC2)Cc2ccco2)cc1,n,n,n,n,n,n
Cc1ccc(C)c(OCc2nc(-c3cccnc3)no2)c1,n,n,n,n,n,n
O=C(N/N=C/c1cccnc1)c1ccc([N+](=O)[O-])cc1,n,n,n,n,67,n
CCOc1cc(C)nc(N2CCCC(C(=O)NCc3ccccc3F)C2)n1 (configuration not stated),n,n,n,n,n,n
COC(=O)c1sc2nc(-c3ccco3)ccc2c1N,n,n,n,n,83.6,n
O=C(Cc1cc(=O)[nH]c(=O)[nH]1)NCc1ccc(Cl)cc1,n,n,n,n,n,n
Cc1ccc(NC(=S)N2CCCC(c3nc4ccccc4[nH]3)C2)cc1 (configuration not stated),n,n,n,n,n,x
CC(C)CCn1c(Oc2ccccc2Cl)nc2c1c(=O)n(C)c(=O)n2C,n,n,n,n,n,49.2
COc1ccc(S(=O)(=O)NCC2CCCN(Cc3ccccc3C)C2)cc1 (configuration not stated),n,n,n,n,n,x
C/C(=N\NC(=O)c1cc(C(C)C)[nH]n1)c1ccco1,n,n,n,n,79.0,n
CN1CCC(NC(=S)NC2CC2)CC1,n,n,n,n,n,x
Cc1nc(Nc2ccccc2)sc1-c1ccccc1,n,n,n,n,85,n
CN(C)/C=N/c1ncn(-c2ncc(C(F)(F)F)cc2Cl)n1,n,n,n,n,n,x
CC(C)COc1ccc(C(=O)Nc2ccccc2[N+](=O)[O-])cc1,n,n,n,n,n,n
COc1cc(NC(=O)/C=C/c2ccccc2[N+](=O)[O-])cc(OC)c1,n,n,n,n,n,n
COc1ccc([C@@H]2Sc3cc(OC)ccc3N(CCN(C(C)C)C(C)C)C(=O)[C@H]2OC(C)=O)cc1,n,n,n,n,n,47.6
C=CCNC(=S)Nc1sc2c(c1C#N)CCCC2,n,n,n,n,n,x
O=C(COC(=O)c1ccccc1NC(=O)c1ccco1)Nc1ccc2c(c1)OCO2,n,n,n,n,n,n
CC(C)c1onc(C(=O)N2CCCCC2)c1[N+](=O)[O-],n,n,n,n,n,n
CCCn1c(N)c(Br)c(=O)[nH]c1=O,n,n,n,n,n,45
Cc1cccc(/C=C/c2nc3ccccc3c(=O)[nH]2)c1,n,n,n,n,67.8,x
CN(C)c1ccc(/C=C(\C#N)c2ccccn2)cc1,n,n,n,n,97.1,n
SMILES,ABCB1 block,ABCG2 block,DTT redox prof,FLuc act counter,FLuc inh counter,Measles CPE
Cc1ccc(NC(=S)c2nc3ccccc3[nH]2)cc1,n,n,n,n,83,n
Cc1ccc(NC(=O)CC(C(=O)O)c2ccccc2)cc1 (configuration not stated),n,n,n,n,n,n
CS(=O)(=O)c1ccc2nc(NC(=O)c3cccs3)sc2c1,n,n,n,n,91,n
CN(C)S(=O)(=O)c1cccc(-c2nnc(SCC(=O)NCCCCCC(=O)O)n2-c2ccc(F)cc2)c1,n,n,n,n,n,x
Cc1ccc(C2CC(c3ccc(Cl)cc3)=NNC2=O)cc1 (configuration not stated),n,n,n,n,n,49.0
O=c1cc(-c2ccccc2)[nH]c2nc3ccccc3n12,n,n,n,n,84,n
CCOc1ccc(N=C(C)c2ccccc2O)cc1,n,n,n,n,n,n
COCCCN(C(=S)NC(=O)C12CC3CC(CC(C3)C1)C2)c1c(N)n(Cc2ccccc2)c(=O)[nH]c1=O,n,n,n,n,n,x
CC(C(=O)N1CCCc2ccccc21)N1C(=O)c2ccccc2C1=O (configuration not stated),n,n,n,n,n,n
Cc1nc(N/N=C/c2ccccn2)sc1C,n,n,n,n,93.7,n
